Drawing on ChEMBL document CHEMBL1821673, “Development of β-amino alcohol derivatives that inhibit Toll-like receptor 4 mediated inflammatory response as potential antiseptics” (J Med Chem, 2011), this text covers IC50, Activity and inhibition for 26 molecules.

Data set [1] addresses T1, Toll-like receptor 4 (Mus musculus, UniProt Q9QUK6).
T1 sequence (Q9QUK6 whole entry): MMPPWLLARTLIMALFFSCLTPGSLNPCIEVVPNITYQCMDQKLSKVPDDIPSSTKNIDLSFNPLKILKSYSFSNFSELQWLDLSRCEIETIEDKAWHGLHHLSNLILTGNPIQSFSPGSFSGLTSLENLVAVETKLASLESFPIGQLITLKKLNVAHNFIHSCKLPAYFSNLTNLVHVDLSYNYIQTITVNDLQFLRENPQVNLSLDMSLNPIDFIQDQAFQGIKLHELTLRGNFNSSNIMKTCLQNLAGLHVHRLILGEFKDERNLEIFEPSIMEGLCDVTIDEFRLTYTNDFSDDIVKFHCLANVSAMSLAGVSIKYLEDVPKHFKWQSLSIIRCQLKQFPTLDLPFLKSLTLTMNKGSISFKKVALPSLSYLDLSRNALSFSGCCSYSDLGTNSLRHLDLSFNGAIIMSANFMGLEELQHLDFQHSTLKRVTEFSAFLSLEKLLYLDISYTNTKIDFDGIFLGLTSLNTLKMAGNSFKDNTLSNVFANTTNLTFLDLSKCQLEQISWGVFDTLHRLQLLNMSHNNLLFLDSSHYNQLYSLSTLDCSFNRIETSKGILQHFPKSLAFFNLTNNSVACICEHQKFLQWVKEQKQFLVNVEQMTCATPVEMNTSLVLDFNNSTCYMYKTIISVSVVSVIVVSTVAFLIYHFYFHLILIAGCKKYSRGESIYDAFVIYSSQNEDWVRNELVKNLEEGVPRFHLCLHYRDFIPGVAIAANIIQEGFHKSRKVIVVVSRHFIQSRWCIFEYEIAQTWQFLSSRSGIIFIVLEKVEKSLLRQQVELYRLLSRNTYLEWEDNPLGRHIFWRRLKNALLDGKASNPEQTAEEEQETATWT
Briefly: Inhibition of LPS-induced TLR4 activation in mouse RAW264.7 cells assessed as reduction in NO production after 18 to 24 hrs. Format: cell-based. An outline of the steps: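 RAW264.7 cells, 100,000 per well, grown 24 h in RPMI with 10% FBS, then switched to unsupplemented RPMI. LPS and compound added together, 18–24 h at 37 °C. Medium nitrite measured with 2,3-diaminonaphthalene (ex 365/em 450 nm) against a nitrite standard curve. Quadruplicate; IC50 by a modified Kou-type method.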

Data set [2] relates to Blood. Put plainly: Cytotoxicity against human whole blood assessed as hemolysis at 1 mM. It counts as tissue-based. The following applies: 1000 µM. An outline of the steps: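 Human whole blood anticoagulated with lepirudin, exposed to compound at up to 1 mM; hemolysis checked.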
For data set [3], the target named is RAC-alpha serine/threonine-protein kinase (Homo sapiens) (UniProt P31749). Put plainly: Inhibition of AKT1 at 16 uM by luciferase fragment complementation assay.
The target of data set [4] is Calcium/calmodulin-dependent protein kinase type 1 (Homo sapiens) (UniProt Q14012). Put plainly: Inhibition of CAMK1 at 16 uM by luciferase fragment complementation assay.
The target of data set [5] is Discoidin domain-containing receptor 2 (Homo sapiens) (UniProt Q16832). Briefly: Inhibition of DDR2 at 16 uM by luciferase fragment complementation assay.
Data set [6] has as its target Glycogen synthase kinase-3 alpha (Homo sapiens) (UniProt P49840). Put plainly: Inhibition of GSK3alpha at 16 uM by luciferase fragment complementation assay.
Data set [7] has as its target Mitogen-activated protein kinase 1 (Homo sapiens) (UniProt P28482). Briefly: Inhibition of […] at 16 uM by luciferase fragment complementation assay.
Data set [8] addresses Hepatocyte growth factor receptor (Homo sapiens) (UniProt P08581). Put plainly: Inhibition of MET at 16 uM by luciferase fragment complementation assay.
In data set [9] the target is Serine/threonine-protein kinase PAK 1 (Homo sapiens) (UniProt Q13153). Put plainly: Inhibition of PAK1 at 16 uM by luciferase fragment complementation assay.
Data set [10] has as its target Platelet-derived growth factor receptor beta (Homo sapiens) (UniProt P09619). Briefly: Inhibition of PDGFRB at 16 uM by luciferase fragment complementation assay.
Data set [11] addresses Serine/threonine-protein kinase pim-1 (Homo sapiens) (UniProt P11309). Briefly: Inhibition of PIM1 at 16 uM by luciferase fragment complementation assay.
Data set [12] concerns the target Protein kinase C gamma type (Homo sapiens) (UniProt P05129). Put plainly: Inhibition of PKCgamma at 16 uM by luciferase fragment complementation assay.
Data set [13] addresses Serine/threonine-protein kinase PLK4 (Homo sapiens) (UniProt O00444). Put plainly: Inhibition of PLK4 at 16 uM by luciferase fragment complementation assay.
Data set [14] addresses Proto-oncogene tyrosine-protein kinase Src (Homo sapiens) (UniProt P12931). Briefly: Inhibition of SRC at 16 uM by luciferase fragment complementation assay.
Data set [15] has as its target T2, Toll-like receptor 4 (Homo sapiens, UniProt O00206). Briefly: Inhibition of LPS-induced TLR4 activation in human whole blood assessed as inhibition of IL-8 release preincubated for 5 to 10 mins. An outline of the steps:
(§1)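 Fresh human blood anticoagulated with lepirudin, preincubated with compound 5–10 min at 37 °C, then stimulated with 100 ng/mL ultrapure E. coli 0111:B4 LPS, rotating 2 h at 37 °C. Stopped with EDTA 10 mM final; plasma TNF-α, IL-8 and IL-6 measured by singleplex Bio-plex, expressed as % of LPS without inhibitor. n = 3 or 9, paired two-sided t-test.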

The target of data set [16] is T2, Toll-like receptor 4. Briefly: Inhibition of LPS-induced TLR4 activation in human whole blood assessed as inhibition of TNFalpha release preincubated for 5 to 10 mins. A digest of the protocol: as §1
Data set [17] has as its target T2, Toll-like receptor 4. Briefly: Inhibition of LPS-induced TLR4 activation in human whole blood assessed as inhibition of IL-6 release preincubated for 5 to 10 mins. A digest of the protocol: as §1
Data set [18] addresses T2, Toll-like receptor 4. Put plainly: Inhibition of LPS-induced TLR4 activation in human whole blood assessed as inhibition of IL-8 release at 500 uM preincubated for 5 to 10 mins. An outline of the steps:
as §1

Data set [19] addresses T2, Toll-like receptor 4. Put plainly: Inhibition of LPS-induced TLR4 activation in human whole blood assessed as inhibition of TNFalpha release at 500 uM preincubated for 5 to 10 mins. A digest of the protocol:
as §1

Data set [20] addresses T2, Toll-like receptor 4. Put plainly: Inhibition of LPS-induced TLR4 activation in human whole blood assessed as inhibition of IL-6 release at 500 uM preincubated for 5 to 10 mins. An outline of the steps:
as §1

Data set [21] deals with T2, Toll-like receptor 4. Briefly: Inhibition of LPS-induced TLR4 activation in human whole blood assessed as inhibition of IL-6 release at 250 uM preincubated for 5 to 10 mins. An outline of the steps: as §1

Each structure is given as a SMILES string. Calls of active or inactive are those of the source. No cut-off for these calls is given here. Where only a bound is given, the exact number is not on record here.

The term IC50 denotes the point on the concentration scale where inhibition reaches its midpoint. Usually inhibition stands for the share of the control response that was lost under treatment.

T2 sequence (O00206 whole entry): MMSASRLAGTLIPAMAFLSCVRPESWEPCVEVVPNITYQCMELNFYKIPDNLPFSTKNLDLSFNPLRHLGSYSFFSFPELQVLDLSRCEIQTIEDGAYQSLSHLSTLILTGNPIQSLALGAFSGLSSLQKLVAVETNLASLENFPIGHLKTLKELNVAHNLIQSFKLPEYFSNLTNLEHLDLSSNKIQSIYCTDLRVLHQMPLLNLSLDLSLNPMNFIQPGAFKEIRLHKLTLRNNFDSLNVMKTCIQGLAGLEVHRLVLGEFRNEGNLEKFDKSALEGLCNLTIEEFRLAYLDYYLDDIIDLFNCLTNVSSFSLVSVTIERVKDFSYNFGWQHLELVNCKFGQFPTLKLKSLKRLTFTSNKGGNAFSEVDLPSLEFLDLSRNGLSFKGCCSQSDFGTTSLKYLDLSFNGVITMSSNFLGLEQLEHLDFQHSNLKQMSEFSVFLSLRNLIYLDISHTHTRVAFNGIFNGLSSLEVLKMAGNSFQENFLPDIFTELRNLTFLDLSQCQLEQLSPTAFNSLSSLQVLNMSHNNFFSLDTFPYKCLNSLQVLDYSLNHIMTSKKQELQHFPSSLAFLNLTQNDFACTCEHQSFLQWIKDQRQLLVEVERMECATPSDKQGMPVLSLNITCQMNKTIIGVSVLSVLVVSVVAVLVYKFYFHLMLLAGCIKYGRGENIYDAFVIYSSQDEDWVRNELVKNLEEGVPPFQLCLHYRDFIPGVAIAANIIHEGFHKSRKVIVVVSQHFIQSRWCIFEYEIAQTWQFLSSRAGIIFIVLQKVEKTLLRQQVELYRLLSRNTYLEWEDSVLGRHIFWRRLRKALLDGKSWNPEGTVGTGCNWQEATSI
Chain of Serine/threonine-protein kinase PLK4 (Homo sapiens) (O00444 whole entry, the tested form may be a part): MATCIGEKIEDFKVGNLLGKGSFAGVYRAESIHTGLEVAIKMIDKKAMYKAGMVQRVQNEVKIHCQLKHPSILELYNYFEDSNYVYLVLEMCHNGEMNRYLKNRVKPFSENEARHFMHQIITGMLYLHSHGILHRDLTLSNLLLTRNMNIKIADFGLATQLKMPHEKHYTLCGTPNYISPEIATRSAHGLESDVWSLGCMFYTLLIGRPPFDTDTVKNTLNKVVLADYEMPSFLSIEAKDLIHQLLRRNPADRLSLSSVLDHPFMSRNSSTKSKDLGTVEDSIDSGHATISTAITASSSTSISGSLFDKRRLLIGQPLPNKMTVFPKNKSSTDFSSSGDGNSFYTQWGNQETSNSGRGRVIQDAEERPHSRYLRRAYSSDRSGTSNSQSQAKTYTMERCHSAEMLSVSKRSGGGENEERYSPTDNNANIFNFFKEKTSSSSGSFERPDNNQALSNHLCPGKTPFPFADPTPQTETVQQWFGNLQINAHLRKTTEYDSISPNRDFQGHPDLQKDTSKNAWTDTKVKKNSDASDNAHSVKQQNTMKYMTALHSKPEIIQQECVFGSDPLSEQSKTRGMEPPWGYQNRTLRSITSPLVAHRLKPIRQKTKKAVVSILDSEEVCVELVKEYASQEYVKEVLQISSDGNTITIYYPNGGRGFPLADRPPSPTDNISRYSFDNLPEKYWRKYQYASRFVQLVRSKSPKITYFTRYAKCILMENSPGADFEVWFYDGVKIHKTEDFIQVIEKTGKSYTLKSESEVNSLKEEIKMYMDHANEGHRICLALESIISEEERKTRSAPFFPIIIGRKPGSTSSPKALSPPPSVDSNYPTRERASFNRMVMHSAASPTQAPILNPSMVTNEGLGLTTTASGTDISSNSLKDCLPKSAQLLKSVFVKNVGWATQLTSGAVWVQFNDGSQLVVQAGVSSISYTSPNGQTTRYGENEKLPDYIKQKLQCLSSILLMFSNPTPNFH
Chain of Proto-oncogene tyrosine-protein kinase Src (Homo sapiens) (P12931 2-536 limits assumed): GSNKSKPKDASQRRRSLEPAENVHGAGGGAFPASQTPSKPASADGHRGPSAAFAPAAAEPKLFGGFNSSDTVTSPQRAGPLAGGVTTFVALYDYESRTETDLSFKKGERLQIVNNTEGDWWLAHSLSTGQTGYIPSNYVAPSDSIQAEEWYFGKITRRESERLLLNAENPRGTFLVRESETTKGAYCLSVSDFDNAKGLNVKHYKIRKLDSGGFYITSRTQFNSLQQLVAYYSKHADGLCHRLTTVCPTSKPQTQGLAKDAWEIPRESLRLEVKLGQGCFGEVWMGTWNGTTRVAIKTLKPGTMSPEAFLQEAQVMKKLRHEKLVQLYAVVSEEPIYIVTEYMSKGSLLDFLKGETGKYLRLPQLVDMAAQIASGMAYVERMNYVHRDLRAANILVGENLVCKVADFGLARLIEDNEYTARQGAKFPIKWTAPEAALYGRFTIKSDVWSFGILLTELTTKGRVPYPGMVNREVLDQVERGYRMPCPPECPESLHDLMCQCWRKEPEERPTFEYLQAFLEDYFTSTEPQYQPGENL
Chain of Hepatocyte growth factor receptor (Homo sapiens) (P08581 whole entry, the tested form may be a part): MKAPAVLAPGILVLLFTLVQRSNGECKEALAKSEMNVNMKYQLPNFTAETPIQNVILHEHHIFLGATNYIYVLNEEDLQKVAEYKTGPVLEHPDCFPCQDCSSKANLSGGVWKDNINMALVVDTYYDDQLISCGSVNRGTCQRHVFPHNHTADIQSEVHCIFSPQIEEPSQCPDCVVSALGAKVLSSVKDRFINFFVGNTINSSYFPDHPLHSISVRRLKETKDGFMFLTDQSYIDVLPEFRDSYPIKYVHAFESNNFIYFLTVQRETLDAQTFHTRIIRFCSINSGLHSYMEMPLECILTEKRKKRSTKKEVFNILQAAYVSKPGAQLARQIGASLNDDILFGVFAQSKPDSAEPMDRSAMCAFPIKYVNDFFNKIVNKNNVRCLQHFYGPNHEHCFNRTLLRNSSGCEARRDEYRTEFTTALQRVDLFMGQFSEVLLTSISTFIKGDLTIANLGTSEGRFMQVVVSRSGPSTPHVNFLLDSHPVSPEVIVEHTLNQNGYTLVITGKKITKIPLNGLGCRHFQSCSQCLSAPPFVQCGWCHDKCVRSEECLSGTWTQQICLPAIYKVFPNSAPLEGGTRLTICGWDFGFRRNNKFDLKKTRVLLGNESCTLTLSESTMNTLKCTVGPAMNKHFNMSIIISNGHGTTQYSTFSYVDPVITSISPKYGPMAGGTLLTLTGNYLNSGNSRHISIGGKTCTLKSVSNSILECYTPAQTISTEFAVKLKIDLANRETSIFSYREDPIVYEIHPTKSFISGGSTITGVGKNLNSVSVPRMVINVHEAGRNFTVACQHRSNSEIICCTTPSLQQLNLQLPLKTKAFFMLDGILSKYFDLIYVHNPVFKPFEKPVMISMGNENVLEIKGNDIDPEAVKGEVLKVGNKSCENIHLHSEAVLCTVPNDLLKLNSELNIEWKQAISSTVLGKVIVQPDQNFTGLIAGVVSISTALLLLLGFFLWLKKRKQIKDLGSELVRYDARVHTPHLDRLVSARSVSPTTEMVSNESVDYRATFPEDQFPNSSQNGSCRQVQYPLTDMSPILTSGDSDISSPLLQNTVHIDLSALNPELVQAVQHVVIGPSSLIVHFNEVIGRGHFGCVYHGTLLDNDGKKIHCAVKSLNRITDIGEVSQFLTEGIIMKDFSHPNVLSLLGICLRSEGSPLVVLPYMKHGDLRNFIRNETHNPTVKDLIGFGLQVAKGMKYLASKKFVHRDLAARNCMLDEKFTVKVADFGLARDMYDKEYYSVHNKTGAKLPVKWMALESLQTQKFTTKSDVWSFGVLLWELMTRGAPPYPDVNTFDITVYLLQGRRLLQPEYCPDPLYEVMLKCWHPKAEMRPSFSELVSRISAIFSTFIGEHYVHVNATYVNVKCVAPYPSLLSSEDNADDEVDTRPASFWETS
Chain of Mitogen-activated protein kinase 1 (Homo sapiens) (P28482 whole entry, the tested form may be a part): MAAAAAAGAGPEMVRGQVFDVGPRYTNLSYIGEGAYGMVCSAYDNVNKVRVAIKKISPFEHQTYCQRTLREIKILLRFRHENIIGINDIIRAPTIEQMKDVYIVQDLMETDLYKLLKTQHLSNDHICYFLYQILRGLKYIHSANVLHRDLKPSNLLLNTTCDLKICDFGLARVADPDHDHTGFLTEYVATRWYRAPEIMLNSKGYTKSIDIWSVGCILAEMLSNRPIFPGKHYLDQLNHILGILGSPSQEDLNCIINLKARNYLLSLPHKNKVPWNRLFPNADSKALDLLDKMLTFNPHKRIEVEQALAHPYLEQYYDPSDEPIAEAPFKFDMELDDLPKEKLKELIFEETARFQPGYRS

With `CCOc1ccc(OCC(O)CN(C)Cc2c(C)nn(Cc3cccc(Cl)c3)c2C)cc1` (racemic), the IC50 in data set [1] worked out at 16.5 µM. For the same molecule, the Activity entry in data set [2] is “Non-toxic”.
Consider `CCOc1ccc(OCC(O)CN(C)Cc2c(C)nn(Cc3ccccc3C)c2C)cc1` (racemic), for which, in data set [1], the IC50 is 47.7 µM. In data set [2], the Activity entry was “Non-toxic”.
The matching figures for `Cc1nn(Cc2ccccc2Cl)c(C)c1CN(C)C[C@H](O)COc1ccc(Cl)cc1`: 15.6 µM and “Non-toxic”.
The corresponding values for `C=Cc1ccccc1Cn1nc(C)c(CN(C)CC(O)COc2ccc(OCC)cc2)c1C` (racemic) are 24.7 µM and “Non-toxic”.
Regarding `Cc1nn(Cc2ccccc2Cl)c(C)c1CN(C)CC(O)COc1ccc(Cl)cc1` (racemic), in data set [1], the IC50 was 16.1 µM. Also, the inhibition in data set [3], in data set [4], in [5], in data set [6], in data set [7] and in data set [8] was ≤ 27% throughout. In addition, the inhibition in data set [9], in [10], in data set [11], in data set [12], in data set [13] and in data set [14] was ≤ 27% each time. For the same molecule, the Activity result in data set [2] is reported as “Non-toxic”.
With `Cc1nn(Cc2ccccc2Cl)c(C)c1CN(C)CC(O)COc1ccc(C#N)cc1` (racemic), in data set [1], the IC50 came out at 52.7 µM. Moreover, in data set [2], the Activity result is recorded as “Non-toxic”.
As to `CCOc1ccc(OCC(O)CN(C)Cc2c(C)nn(Cc3ccccc3C(F)(F)F)c2C)cc1` (racemic), the IC50 in data set [1] stood at 32.1 µM. Further, in data set [2], the Activity entry is given as “Non-toxic”.
The corresponding values for `Cc1nn(Cc2ccccc2Cl)c(C)c1CN(C)C[C@@H](O)COc1ccc(Cl)cc1` are 15.5 µM and “Non-toxic”.
The matching figures for `CCOc1ccc(OCC(O)CN(C)Cc2c(C)nn(Cc3ccccc3OC)c2C)cc1` (racemic): > 100 µM and “Non-toxic”.
The matching figures for `CCOc1ccc(OC[C@@H](O)CN(C)Cc2c(C)nn(Cc3ccccc3Cl)c2C)cc1`: 24.3 µM and “Non-toxic”.
Regarding `Cc1nn(Cc2ccccc2C(F)(F)F)c(C)c1CN(C)CC(O)COc1ccc(C(F)(F)F)cc1` (racemic), in data set [1], the IC50 was determined as 27.3 µM. Moreover, in [2], the Activity result is “Non-toxic”.
With `Cc1nn(Cc2ccccc2Cl)c(C)c1CN(C)CC(O)COc1ccc(C(F)(F)F)cc1` (racemic), the IC50 in [1] stood at 23.7 µM. In [2], the Activity result was “Non-toxic”.
The matching figures for `CCOc1ccc(OCC(O)CN(C)Cc2c(C)nn(Cc3ccccc3)c2C)cc1` (racemic): 51.8 µM and “Non-toxic”.
The corresponding values for `CCOc1ccc(OC[C@H](O)CN(C)Cc2c(C)nn(Cc3ccccc3Cl)c2C)cc1` are 24.8 µM and “Non-toxic”.
The matching figures for `COCCc1ccc(OCC(O)CN(C)Cc2c(C)nn(Cc3ccccc3Cl)c2C)cc1` (racemic): 57.3 µM and “Non-toxic”.
Consider `CCOc1ccc(OCC(O)CN(C)Cc2c(C)nn(Cc3ccccc3F)c2C)cc1` (racemic), for which the half-maximal inhibitory concentration (IC50) in [1] worked out at 47.7 µM. Besides, in data set [2], the Activity result was “Non-toxic”.
Regarding `CCOc1ccc(OCC(CN(C)Cc2c(C)nn(Cc3ccccc3Cl)c2C)OC)cc1` (racemic), the IC50 in data set [1] came out at 19.8 µM.
For `C=CCOc1ccc(OCC(O)CN(C)Cc2c(C)nn(Cc3ccccc3C=C)c2C)cc1` (racemic), in data set [1], the IC50 is 23.1 µM. Further, the Activity entry in data set [2] is “Non-toxic”.
Turning to `COc1ccccc1OCC(O)CN(C)Cc1c(C)nn(Cc2ccccc2Cl)c1C` (racemic), in data set [1], the IC50 amounted to 92.5 µM. The Activity entry in data set [2] is listed as “Non-toxic”.
In the case of `Cc1nn(Cc2ccccc2Cl)c(C)c1CN(C)CC(O)COc1ccc(Cl)c(Cl)c1` (racemic), in data set [1], the IC50 worked out at 20.1 µM. Moreover, in data set [2], the Activity result is given as “Non-toxic”.
The matching figures for `CCOc1ccc(OCC(O)CN(C)Cc2c(C)nn(Cc3ccc(OC)cc3)c2C)cc1` (racemic): 67.6 µM and “Non-toxic”.
Turning to `CCOc1ccc(OCC(O)CN(C)Cc2c(C)nn(Cc3ccc(Cl)c(Cl)c3)c2C)cc1` (racemic), the IC50 in data set [1] was 21.8 µM. Further, in data set [2], the Activity entry is “Non-toxic”.
In the case of `Cc1nn(Cc2ccccc2)c(C)c1CN(C)CC(O)COc1ccccc1` (racemic), the IC50 in data set [1] was > 100 µM. Also, the inhibition entry in data set [15], in data set [16] and in data set [17] was “Dose-dependent effect” throughout. In addition, the inhibition entry in data set [18], in data set [19] and in data set [20] was “Active” throughout. For the same molecule, the inhibition entry in [21] is “inactive”. The Activity entry in [2] is reported as “Non-toxic”.
`C=CCOc1ccc(OCC(O)CN(C)Cc2c(C)nn(Cc3ccccc3Cl)c2C)cc1` (racemic): in data set [1], the IC50 came to 44.6 µM. For the same molecule, in data set [2], the Activity entry is “Non-toxic”.
The corresponding values for `Cc1nn(Cc2ccccc2Cl)c(C)c1CN(C)CC(O)COc1ccccc1` (racemic) are 64.3 µM and “Non-toxic”.
The matching figures for `C=Cc1ccccc1Cn1nc(C)c(CN(C)CC(O)COc2ccc(Cl)cc2)c1C` (racemic): 23.2 µM and “Non-toxic”.
